According to ChEMBL document CHEMBL1155468, “Syntheses and evaluation of anticonvulsant profile and teratogenicity of novel amide derivatives of branched aliphatic carboxylic acids with 4-aminobenzensulfonamide” (J Med Chem, 2010):
Active and inactive are the calls of the source. The calls are words filed in the database; no cut-off is given here.

What was measured:
Mus musculus [1] = assay: Teratogenic effect in SWV mouse assessed as live fetuses at 282 mg/kg, ip administered on morning of day 8 of gestation; type: toxicity, organism-based; set-up: dose 282 mg/kg, route intraperitoneal; conditions: in vivo
Summary of the method: (§1)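 Two-month-old nulligravid SWV females were mated overnight and checked for vaginal plugs the next morning; gestation onset was set at 10 p.m. the previous night. On gestation day 8.5, each dam received a single ip injection (0.55-2.7 mmol/kg range) or vehicle (25% aqueous Cremophor EL) at 10 μL/g body weight. Litters were scored for implants, resorptions, live and dead fetuses, and fetuses with neural tube defects.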

Mus musculus [2] = assay: Anticonvulsant activity in CF1 albino mouse assessed as inhibition of maximal electroshock-induced seizures at 30 mg/kg, ip after 0.5 hrs; type: functional, organism-based; set-up: dose 30 mg/kg
Summary of the method: (§2)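 Test compounds suspended in 0.5% methylcellulose and given ip to adult male CF no. 1 albino mice (18-25 g) at 0.01 mL/g body weight before maximal electroshock challenge.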

Mus musculus [3] = assay: Anticonvulsant activity in CF1 albino mouse assessed as inhibition of maximal electroshock-induced seizures at 300 mg/kg, ip after 0.5 hrs; type: functional, organism-based; set-up: dose 300 mg/kg; summary of the method: as §2
Mus musculus [4] = assay: Anticonvulsant activity in CF1 albino mouse assessed as inhibition of maximal electroshock-induced seizures at 30 mg/kg, ip after 4 hrs; type: functional, organism-based; set-up: dose 30 mg/kg; summary of the method: as §2
Mus musculus [5] = assay: Teratogenic effect in SWV mouse assessed as live fetuses at 141 mg/kg, ip administered on morning of day 8 of gestation; type: toxicity, organism-based; set-up: dose 141 mg/kg, route intraperitoneal; conditions: in vivo; summary of the method: as §1
Rattus norvegicus [6] = assay: Anticonvulsant activity in Sprague-Dawley rat assessed as inhibition of maximal electroshock-induced seizures at 30 mg/kg, po after 15 mins
Mus musculus [7] = assay: Neurotoxicity in CF1 albino mouse assessed as motor impairment at 30 mg/kg, ip after 0.5 hrs; type: toxicity, organism-based; set-up: dose 30 mg/kg, route intraperitoneal; conditions: in vivo
Rattus norvegicus [8] = assay: Anticonvulsant activity in Sprague-Dawley rat assessed as inhibition of maximal electroshock-induced seizures at 30 mg/kg, po after 4 hrs
Mus musculus [9] = assay: Anticonvulsant activity in CF1 albino mouse assessed as inhibition of subcutaneous pentylenetetrazole-induced seizures at 30 mg/kg, ip after 0.5 hrs; type: functional, organism-based; set-up: dose 30 mg/kg
Summary of the method: (§3)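 Adult male CF no. 1 albino mice (18-25 g) dosed ip with compound suspended in 0.5% methylcellulose (0.01 mL/g). Convulsant: pentylenetetrazol dissolved in 0.9% saline as a 0.85% solution for mice, given subcutaneously.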

Mus musculus [10] = assay: Anticonvulsant activity in CF1 albino mouse assessed as inhibition of subcutaneous pentylenetetrazole-induced seizures at 300 mg/kg, ip after 4 hrs; type: functional, organism-based; set-up: dose 300 mg/kg; summary of the method: as §3
Mus musculus [11] = assay: Neurotoxicity in CF1 albino mouse assessed as motor impairment at 100 mg/kg, ip after 4 hrs; type: toxicity, organism-based; set-up: dose 100 mg/kg, route intraperitoneal; conditions: in vivo
Mus musculus [12] = assay: Teratogenic effect in SWV mouse assessed as resorptions at 282 mg/kg, ip administered on morning of day 8 of gestation; type: toxicity, organism-based; set-up: dose 282 mg/kg, route intraperitoneal; conditions: in vivo
Summary of the method: (§4)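 SWV inbred mice: two-month-old nulligravid females mated overnight with males and checked for vaginal plugs next morning; gestation onset taken as 10 p.m. the previous night. On gestation day 8.5 each dam got one ip injection, 0.55–2.7 mmol/kg, in 25% aqueous Cremophor EL (vehicle controls dosed alike), 10 μL/g body weight. Litters and implants tallied; resorptions and live fetuses reported as counts with percentages.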

Mus musculus [13] = assay: Teratogenic effect in SWV mouse assessed as fetuses with neural tube deffects at 282 mg/kg, ip administered on morning of day 8 of gestation; type: toxicity, organism-based; set-up: dose 282 mg/kg, route intraperitoneal; conditions: in vivo; summary of the method: as §1
Mus musculus [14] = assay: Anticonvulsant activity in CF1 albino mouse assessed as inhibition of subcutaneous pentylenetetrazole-induced seizures at 30 mg/kg, ip after 4 hrs; type: functional, organism-based; set-up: dose 30 mg/kg; summary of the method: as §3
Mus musculus [15] = assay: Anticonvulsant activity in CF1 albino mouse assessed as inhibition of subcutaneous pentylenetetrazole-induced seizures at 100 mg/kg, ip after 0.5 hrs; type: functional, organism-based; set-up: dose 100 mg/kg; summary of the method: as §3
Mus musculus [16] = assay: Anticonvulsant activity in CF1 albino mouse assessed as inhibition of subcutaneous pentylenetetrazole-induced seizures at 300 mg/kg, ip after 0.5 hrs; type: functional, organism-based; set-up: dose 300 mg/kg; summary of the method: as §3
Mus musculus [17] = assay: Teratogenic effect in SWV mouse assessed as resorptions at 141 mg/kg, ip administered on morning of day 8 of gestation; type: toxicity, organism-based; set-up: dose 141 mg/kg, route intraperitoneal; conditions: in vivo; summary of the method: as §4
Mus musculus [18] = assay: Anticonvulsant activity in CF1 albino mouse assessed as inhibition of subcutaneous pentylenetetrazole-induced seizures at 100 mg/kg, ip after 4 hrs; type: functional, organism-based; set-up: dose 100 mg/kg; summary of the method: as §3
Mus musculus [19] = assay: Anticonvulsant activity in CF1 albino mouse assessed as inhibition of maximal electroshock-induced seizures at 300 mg/kg, ip after 4 hrs; type: functional, organism-based; set-up: dose 300 mg/kg; summary of the method: as §2
Rattus norvegicus [20] = assay: Anticonvulsant activity in Sprague-Dawley rat assessed as inhibition of maximal electroshock-induced seizures at 30 mg/kg, po after 30 mins
Mus musculus [21] = assay: Neurotoxicity in CF1 albino mouse assessed as motor impairment at 30 mg/kg, ip after 4 hrs; type: toxicity, organism-based; set-up: dose 30 mg/kg, route intraperitoneal; conditions: in vivo
Rattus norvegicus [22] = assay: Anticonvulsant activity in po dosed rat assessed as inhibition of maximal electroshock-induced seizures
Mus musculus [23] = assay: Neurotoxicity in CF1 albino mouse assessed as motor impairment at 300 mg/kg, ip after 4 hrs; type: toxicity, organism-based; set-up: dose 300 mg/kg, route intraperitoneal; conditions: in vivo
Mus musculus [24] = assay: Teratogenic effect in SWV mouse assessed as fetuses with neural tube deffects at 141 mg/kg, ip administered on morning of day 8 of gestation; type: toxicity, organism-based; set-up: dose 141 mg/kg, route intraperitoneal; conditions: in vivo; summary of the method: as §1
Mus musculus [25] = assay: Teratogenic effect in SWV mouse assessed as live fetuses at 156 mg/kg, ip administered on morning of day 8 of gestation; type: toxicity, organism-based; set-up: dose 156 mg/kg, route intraperitoneal; conditions: in vivo; summary of the method: as §1
Mus musculus [26] = assay: Teratogenic effect in SWV mouse assessed as resorptions at 310 mg/kg, ip administered on morning of day 8 of gestation; type: toxicity, organism-based; set-up: dose 310 mg/kg, route intraperitoneal; conditions: in vivo; summary of the method: as §4
Mus musculus [27] = assay: Neurotoxicity in CF1 albino mouse assessed as motor impairment at 300 mg/kg, ip after 0.5 hrs; type: toxicity, organism-based; set-up: dose 300 mg/kg, route intraperitoneal; conditions: in vivo
Mus musculus [28] = assay: Teratogenic effect in SWV mouse assessed as fetuses with neural tube deffects at 310 mg/kg, ip administered on morning of day 8 of gestation; type: toxicity, organism-based; set-up: dose 310 mg/kg, route intraperitoneal; conditions: in vivo; summary of the method: as §1
Mus musculus [29] = assay: Neurotoxicity in CF1 albino mouse assessed as motor impairment at 100 mg/kg, ip after 0.5 hrs; type: toxicity, organism-based; set-up: dose 100 mg/kg, route intraperitoneal; conditions: in vivo
Mus musculus [30] = assay: Teratogenic effect in SWV mouse assessed as fetuses with neural tube deffects at 156 mg/kg, ip administered on morning of day 8 of gestation; type: toxicity, organism-based; set-up: dose 156 mg/kg, route intraperitoneal; conditions: in vivo; summary of the method: as §1
Rattus norvegicus [31] = species: Rattus norvegicus; assay: Protective index, ratio of TD50 for rat to ED50 for maximal electroshock-induced rat seizure model
Mus musculus [32] = assay: Teratogenic effect in SWV mouse assessed as resorptions at 156 mg/kg, ip administered on morning of day 8 of gestation; type: toxicity, organism-based; set-up: dose 156 mg/kg, route intraperitoneal; conditions: in vivo; summary of the method: as §4
Mus musculus [33] = assay: Anticonvulsant activity in CF1 albino mouse assessed as inhibition of maximal electroshock-induced seizures at 100 mg/kg, ip after 0.5 hrs; type: functional, organism-based; set-up: dose 100 mg/kg; summary of the method: as §2
Rattus norvegicus [34] = assay: Neurotoxicity in Sprague-Dawley rat assessed as motor impairment at 30 mg/kg, po after 0.25 to 4 hrs; conditions: in vivo
Mus musculus [35] = assay: Teratogenic effect in SWV mouse assessed as resorptions at 511 mg/kg, ip administered on morning of day 8 of gestation; type: toxicity, organism-based; set-up: dose 511 mg/kg, route intraperitoneal; conditions: in vivo; summary of the method: as §4
[36] = Teratogenic effect in SWV mouse assessed as dead fetuses at 91 mg/kg, ip administered on morning of day 8 of gestation; conditions: in vivo
Mus musculus [37] = assay: Teratogenic effect in SWV mouse assessed as live fetuses at 511 mg/kg, ip administered on morning of day 8 of gestation; type: toxicity, organism-based; set-up: dose 511 mg/kg, route intraperitoneal; conditions: in vivo; summary of the method: as §4
[38] = Teratogenic effect in SWV mouse assessed as dead fetuses at 522 mg/kg, ip administered on morning of day 8 of gestation; conditions: in vivo, read-out: Ratio TD50/ED50
Mus musculus [39] = assay: Teratogenic effect in SWV mouse assessed as live fetuses at 310 mg/kg, ip administered on morning of day 8 of gestation; type: toxicity, organism-based; set-up: dose 310 mg/kg, route intraperitoneal; conditions: in vivo; summary of the method: as §1

Compound	Activity (Mus musculus [2])	Activity (Mus musculus [3])	Activity (Mus musculus [4])	Activity (Mus musculus [7])	Activity (Mus musculus [9])	Activity (Mus musculus [10])	Activity (Mus musculus [11])	Activity (Mus musculus [14])	Activity (Mus musculus [15])	Activity (Mus musculus [16])	Activity (Mus musculus [18])	Activity (Mus musculus [19])	Activity (Mus musculus [21])	ED50 (Rattus norvegicus [22])	Activity (Mus musculus [23])	further results
CC(C)(C)C(=O)Nc1ccc(S(N)(=O)=O)cc1	inactive	Active	inactive	Non-toxic	inactive	inactive	Non-toxic	inactive	inactive	inactive	inactive	Active	Non-toxic	42.2 mg/kg	Non-toxic	Activity (Mus musculus [1]): 91.1%; Activity (Mus musculus [5]): 93.3%; Activity (Rattus norvegicus [6]): inactive; Activity (Rattus norvegicus [8]): Active; Activity (Mus musculus [12]): 8.9%; Activity (Mus musculus [13]): 2.7%; Activity (Mus musculus [17]): 7.5%; Activity (Rattus norvegicus [20]): inactive; Activity (Mus musculus [24]): 3.7%
CCCC(CC)C(=O)Nc1ccc(S(N)(=O)=O)cc1 (centres undefined)	inactive	inactive	inactive	Non-toxic	inactive	inactive	Non-toxic	inactive	inactive	inactive	inactive	Active	Non-toxic	11.6 mg/kg	Non-toxic	Activity (Mus musculus [25]): 84.3%; Activity (Mus musculus [26]): 72%; Activity (Mus musculus [27]): Non-toxic; Activity (Mus musculus [28]): 13.3%; Activity (Mus musculus [29]): Non-toxic; Activity (Mus musculus [30]): 1%; Ratio TD50/ED50 (Rattus norvegicus [31]): >43.1; Activity (Mus musculus [32]): 15.7%; Activity (Mus musculus [33]): inactive; Activity (Rattus norvegicus [34]): Non-toxic; Activity (Mus musculus [35]): 98.5%; ED50 [36]: 11.6 mg/kg; Activity (Mus musculus [37]): 1.5%; selectivity ratio [38]: 43.1; Activity (Mus musculus [39]): 28%
